From publication PMC11956937 (bioRxiv, 2025) come the findings set out here.

pIC50: −log10 of the molar value.

The term pIC50 denotes −log10 of the IC50, conventionally taken in molar units.

Experiment [1] has as its target T1, human TOP1 (Homo sapiens, UniProt P11387).
T1 sequence (P11387 1-765): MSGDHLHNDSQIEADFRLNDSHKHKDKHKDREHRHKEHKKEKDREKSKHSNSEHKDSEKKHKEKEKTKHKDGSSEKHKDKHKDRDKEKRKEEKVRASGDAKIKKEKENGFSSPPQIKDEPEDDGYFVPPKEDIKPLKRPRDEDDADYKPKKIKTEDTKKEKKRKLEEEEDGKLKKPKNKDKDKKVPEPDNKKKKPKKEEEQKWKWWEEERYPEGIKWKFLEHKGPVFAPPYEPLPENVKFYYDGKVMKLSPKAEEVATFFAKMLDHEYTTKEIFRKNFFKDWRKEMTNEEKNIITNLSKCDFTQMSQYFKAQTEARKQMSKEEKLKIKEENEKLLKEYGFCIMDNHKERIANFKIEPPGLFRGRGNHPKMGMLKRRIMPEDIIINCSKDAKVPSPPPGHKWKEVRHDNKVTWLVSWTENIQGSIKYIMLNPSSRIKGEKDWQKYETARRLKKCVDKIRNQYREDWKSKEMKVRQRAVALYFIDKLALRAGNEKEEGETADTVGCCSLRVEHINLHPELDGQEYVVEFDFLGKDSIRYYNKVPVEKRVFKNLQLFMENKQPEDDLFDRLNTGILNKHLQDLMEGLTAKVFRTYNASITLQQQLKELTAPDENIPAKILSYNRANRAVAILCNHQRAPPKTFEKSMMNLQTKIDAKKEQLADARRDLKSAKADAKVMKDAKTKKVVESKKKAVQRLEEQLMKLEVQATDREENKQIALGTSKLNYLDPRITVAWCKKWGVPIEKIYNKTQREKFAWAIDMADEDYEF
Kind of experiment: Inhibition of human TOP1 relaxation activity. The settings on record: comparison of IC50 values for TOP3B and TOP1 relaxation. Type of experiment: biochemical. In outline:
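Recombinant human TOP1 expressed in S. cerevisiae EKY3, 1 unit, with 200 ng supercoiled pBAD/Thio plasmid in 10 mM Tris-HCl pH 8.0, 150 mM NaCl, 1 mM EDTA, 0.1 mM spermidine, 0.1 mg/mL BSA, 5% glycerol; 37 °C, 30 min; SDS stop. Run on 1% agarose in TAE, 20 h at 25 V; ethidium bromide stain. Remaining supercoiled DNA quantified as % inhibition vs DMSO; TOP1 IC50 compared with TOP3B IC50.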

Experiment [2] addresses human TOP3B (Homo sapiens, UniProt O95985). Kind of experiment: Inhibition of human TOP3B relaxation of supercoiled DNA. Type of experiment: biochemical. The settings on record: for Inhibition of the DNA relaxation activity of human TOP3B: tested at up to 200 μM concentration. In outline: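 TOP3B (Sf9-expressed, GST/gel-filtration purified) and E. coli-expressed His-TDRD3 each at 18 nM, then DMSO or test compound, then 500 ng supercoiled pBAD/Thio plasmid; 20 mM HEPES-KOH pH 7.5, 5 mM MgCl2, 1 mM DTT, 0.1 mg/ml BSA; 37 ℃, 1 h. SDS/proteinase K stop; 1% agarose with 5 μg/mL chloroquine, SYBR Gold. Relaxed DNA gives % inhibition vs DMSO; 200 μM screen, IC50 from serial dilutions, 3–4 repeats.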

Chain of human TOP3B (O95985 whole entry): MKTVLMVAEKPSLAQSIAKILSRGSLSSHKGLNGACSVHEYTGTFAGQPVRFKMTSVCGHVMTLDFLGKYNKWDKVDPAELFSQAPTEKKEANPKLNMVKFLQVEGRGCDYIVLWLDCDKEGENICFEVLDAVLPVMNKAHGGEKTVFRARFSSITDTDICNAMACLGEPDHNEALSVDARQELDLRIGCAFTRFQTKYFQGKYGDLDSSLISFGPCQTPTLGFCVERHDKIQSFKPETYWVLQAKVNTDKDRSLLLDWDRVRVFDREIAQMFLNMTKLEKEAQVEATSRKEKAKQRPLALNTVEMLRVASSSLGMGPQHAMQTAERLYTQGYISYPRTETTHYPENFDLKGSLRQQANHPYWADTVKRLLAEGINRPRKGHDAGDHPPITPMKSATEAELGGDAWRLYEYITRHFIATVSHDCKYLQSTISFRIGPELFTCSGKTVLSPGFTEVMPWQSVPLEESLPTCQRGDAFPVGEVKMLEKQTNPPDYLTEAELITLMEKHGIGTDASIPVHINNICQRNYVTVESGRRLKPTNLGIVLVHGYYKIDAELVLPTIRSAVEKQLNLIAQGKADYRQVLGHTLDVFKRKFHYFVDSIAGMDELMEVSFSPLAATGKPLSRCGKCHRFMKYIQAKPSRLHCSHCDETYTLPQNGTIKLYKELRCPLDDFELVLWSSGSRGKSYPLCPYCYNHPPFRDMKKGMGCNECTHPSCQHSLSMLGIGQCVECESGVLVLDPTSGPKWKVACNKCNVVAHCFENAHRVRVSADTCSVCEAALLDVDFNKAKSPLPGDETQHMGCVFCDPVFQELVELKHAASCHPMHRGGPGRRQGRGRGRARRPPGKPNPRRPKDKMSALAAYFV
Chain of human TOP3B (Q9H7E2 whole entry partner): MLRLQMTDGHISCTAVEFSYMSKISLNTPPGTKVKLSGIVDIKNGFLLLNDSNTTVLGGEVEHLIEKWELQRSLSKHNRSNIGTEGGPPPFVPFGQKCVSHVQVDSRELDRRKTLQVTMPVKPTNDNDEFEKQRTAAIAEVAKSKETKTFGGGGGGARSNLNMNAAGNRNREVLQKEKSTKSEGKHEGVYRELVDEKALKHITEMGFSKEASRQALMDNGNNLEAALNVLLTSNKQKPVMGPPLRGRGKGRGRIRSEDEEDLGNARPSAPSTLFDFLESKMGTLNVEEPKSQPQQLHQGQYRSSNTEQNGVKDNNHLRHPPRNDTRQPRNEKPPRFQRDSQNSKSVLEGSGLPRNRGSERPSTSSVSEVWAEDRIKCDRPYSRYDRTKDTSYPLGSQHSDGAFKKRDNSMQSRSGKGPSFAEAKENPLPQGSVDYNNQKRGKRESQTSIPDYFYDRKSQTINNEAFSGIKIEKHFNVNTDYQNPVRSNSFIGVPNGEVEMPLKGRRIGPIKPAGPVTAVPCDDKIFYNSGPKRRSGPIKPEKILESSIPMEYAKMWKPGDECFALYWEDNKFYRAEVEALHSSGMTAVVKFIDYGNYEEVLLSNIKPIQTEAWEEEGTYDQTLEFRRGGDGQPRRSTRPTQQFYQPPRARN

For `Nc1nc(Nc2ccc3c(c2)CC[C@@H](N2CCCC2)CC3)nn1-c1cc2c(nn1)-c1ccccc1CCC2` [bemcentinib], the “Selectivity for inhibition of human TOP3B versus TOP1” value in experiment [1] is “inhibits TOP3B with greater potency than TOP1”. In experiment [2], the pIC50 was 4.46 and the “Inhibition of the DNA relaxation activity of human TOP3B” value is given as “Inhibition was observed”.
For the compound `CN1CCN(C2CCN(C(=O)Nc3cc(Oc4ccc(NC(=O)C5(C(=O)Nc6ccc(F)cc6)CC5)c(F)c4)ccn3)CC2)CC1` [golvatinib], the “Inhibition of the DNA relaxation activity of human TOP3B” value in experiment [2] is “Inhibition was observed only for bemcentinib”.
For `Cc1cn(-c2cc(NC(=O)c3ccc(C)c(Nc4nccc(-c5cccnc5)n4)c3)cc(C(F)(F)F)c2)cn1` [nilotinib], in experiment [2], the “Inhibition of the DNA relaxation activity of human TOP3B” value is on record as “Inhibition was observed only for bemcentinib”.
Same read-out and setting: with `Cc1cn(-c2cc(NC(=O)c3ccc(C)c(Nc4nccc(-c5cnccn5)n4)c3)cc(C(F)(F)F)c2)cn1` [radotinib] the entry was “Inhibition was observed only for bemcentinib”; with `CNC(=O)c1cc(Oc2ccc(NC(=O)Nc3cc(C(C)(C)C)nn3-c3ccc4ncccc4c3)c(F)c2)ccn1` [rebastinib], “Inhibition was observed only for bemcentinib”.
As to `Cc1cc(Nc2ncnc3ccc(NC4=NC(C)(C)CO4)cc23)ccc1Oc1ccn2ncnc2c1` [tucatinib], the “Inhibition of the DNA relaxation activity of human TOP3B” value in experiment [2] is listed as “Inhibition was observed only for bemcentinib”.
